# Rows were chosen to be rich in hits. Some 1.3% of all compounds tested hit in one or more screens of this group.
# RAD54 inh: inhibitors of human RAD54 branch migration, primary screen, biochemical, fluorescence, single point | DNA repair and recombination protein RAD54-like (Homo sapiens), Q92698 | RAD54 Holliday junction branch migration, FAM/BHQ fluorescence | inhibition, % at 10.4 µM | 360,000 compounds, 0.14% hits;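 active = mean normalized replicate activity at least 40 and at least half of replicates scoring 40 or more; inconclusive = only one of the two criteria met; inactive = mean below 40 and under half of replicates reaching 40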;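 also: 0% = median of neutral control wells and 100% = median of positive control wells; inhibitors cause a drop in the FAM fluorescence signal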
# RAD52 inh: RAD52 DNA annealing inhibitors, primary screen, biochemical, FRET, single point, set 2; DNA repair protein RAD52 homolog (Homo sapiens), P43351; recombinant RAD52 DNA annealing, FRET fluorescence; inhibition, % at 18.7 µM; 360,000 compounds, 0.46% hits; AID 651710, 2012;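 active = every replicate showing at least 50% inhibition; inconclusive = mean inhibition at least 50% but not in every replicate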
# Target sequence (P43351 whole entry, looked up): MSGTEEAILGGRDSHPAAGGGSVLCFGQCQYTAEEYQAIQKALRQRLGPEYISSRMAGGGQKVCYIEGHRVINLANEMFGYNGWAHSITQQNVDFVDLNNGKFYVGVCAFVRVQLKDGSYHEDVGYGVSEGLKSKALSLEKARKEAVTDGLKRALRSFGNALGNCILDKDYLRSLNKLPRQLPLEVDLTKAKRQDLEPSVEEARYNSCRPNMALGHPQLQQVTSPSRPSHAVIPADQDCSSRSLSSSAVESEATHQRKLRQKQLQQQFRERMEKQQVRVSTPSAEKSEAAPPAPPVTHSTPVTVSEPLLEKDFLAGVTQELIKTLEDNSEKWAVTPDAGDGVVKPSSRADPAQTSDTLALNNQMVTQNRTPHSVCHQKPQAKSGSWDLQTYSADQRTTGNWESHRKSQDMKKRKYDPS
# GSIS activator: GLuc luminescence reporter in INS-1E cells, primary screen for activators of glucose-dependent secretion of insulin. activation, % at 16.6 µM. 370,000 compounds, 0.61% hits. AID 743287, 2014. INS-1E GLuc reporter insulin secretion, 2-3 h;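 active = lowest replicate activation of at least 40%, so every replicate reaches that level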;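 also: 0% = median of neutral control wells and 100% = median of IBMX positive control wells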
# AF4-AF9 inh: inhibitors of AF4 peptide binding to AF9, primary screen, biochemical, AlphaScreen, biotin-AF4 peptide, FLAG-AF9, single point. Protein AF-9 (Homo sapiens), P42568. inhibition, % at 10 µM. 350,000 compounds, 0.47% hits;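 active = every replicate reaching a set inhibition limit, whatever the replicate mean, cut at about 25% in these data; inconclusive = mean inhibition reaches that limit but some replicates miss it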;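 also: 0% = plate neutral control median and 100% = total signal loss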
# S100A4 MyoIIA: inhibitors of S100A4-myosin IIA peptide binding, primary screen, biochemical, fluorescence polarization, TAMRA-MyoIIA peptide; 360,000 compounds, 0.14% hits; inhibition, % at 10.7 µM; AID 652163, 2013; Protein S100-A4 (Homo sapiens), P26447;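 active = mean inhibition of at least 70% across replicates, with every replicate also reaching that level; inconclusive = mean inhibition reaches 70% but some replicates fall short; inactive = mean inhibition below 70%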
# Target sequence (P26447 whole entry, looked up): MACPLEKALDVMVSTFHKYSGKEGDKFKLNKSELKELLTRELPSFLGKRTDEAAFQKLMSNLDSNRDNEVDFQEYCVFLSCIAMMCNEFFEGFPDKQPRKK
#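 Material: S100A4 monomer (human). Medium: Calcium-containing HEPES buffer, pH 7.2. Probe or stimulus: labelled myosin peptide probe, 5 nM. Compound dosing: one concentration per compound. Timing: polarization read 5 min after assay mix addition, stable 5–60 min. Benchmarks: DMSO as neutral control, TFP as positive control.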
# Starred values were filed as active, the others as inactive; i = inactive; ? = inconclusive; . = no result shown.
SMILES,RAD54 inh,RAD52 inh,GSIS activator,AF4-AF9 inh,S100A4 MyoIIA
O=[N+]([O-])c1ccc(N2CCOCC2)c2cccnc12,13,-11,75*,0,3
CCCCn1c(O)c(/C=N/NC(=O)c2ccncc2)c(=O)[nH]c1=O,-10,-31,9,-5,6
c1ccc(-c2cc(-c3ccccc3)[n+](-c3ccccc3)c(-c3ccccc3)c2)cc1,15,4,-49,1,-2
CCC(=NC(C)c1ccccc1)c1c(O)[nH]c(=O)[nH]c1=O (stereo unspecified),-3,-9,66*,4,1
CCC(=NCCC(c1ccccc1)c1ccccc1)c1c(O)[nH]c(=O)[nH]c1=O,9,.,75,.,.
O=C(O)CCCc1ccc(N(CCCl)CCCl)cc1,5,-8,9,0,0
O=C(O)c1cccc2c1NC(c1cccc([N+](=O)[O-])c1)C1CC(Sc3ccccc3[N+](=O)[O-])C(Cl)C21 (stereo unspecified),.,-15,-37,27*,-4
COc1ccc(OC(=O)N(C)C[C@@H]2OCc3ccccc3-c3c(n(C)c4ccccc34)C(=O)N([C@@H](C)CO)C[C@@H]2C)cc1,.,19,-25,2,1
CN(c1ccc(O)cc1)c1ccc([N+](=O)[O-])c2nonc12,2,0,.,27*,-7
COC(=O)[C@@H]1[C@@H](CO)[C@@H]2Cn3c(ccc(-c4ccccc4F)c3=O)[C@H]1N2Cc1ccccc1,4,10,2,-5,-12
Cc1ccc(N2C(=O)NC(=O)/C(=C\c3cn(CC(=O)O)c4ccccc34)C2=O)cc1,-1,i,-6,-10,?
CCC(=O)N1[C@@H]2c3ccc(-c4ccc(F)cc4)c(=O)n3C[C@H]1[C@H](CO)[C@H]2C(=O)OC,7,4,8,-1,1
CN(C)CC#Cc1ccc([C@@H]2[C@@H](CO)N3CCCCN(C(=O)Cc4ccccn4)C[C@H]23)cc1,-11,61*,4,11,-1
O=C(NCC1=C(c2ccc3ccccc3c2)C[C@@H]2CC[C@H]1N2Cc1ccco1)c1ccncc1,6,-6,-9,10,-9
O=[N+]([O-])c1ccc(N2CCCCCC2)c2ncccc12,.,-11,1,27*,-6
CN(C)CC#Cc1ccc([C@@H]2[C@@H](CO)N3CCCCN(C(=O)Cc4ccccn4)C[C@@H]23)cc1,-6,37,0,3,6
O=C(Cc1ccncc1)N1CCCCN2[C@H](CO)[C@H](c3ccc(C#Cc4ccccc4F)cc3)[C@@H]2C1,-10,.,4,-4,.
CCCN1[C@@H]2Cn3c(ccc(-c4ccc(F)cc4)c3=O)[C@H]1[C@@H](C(=O)OC)[C@@H]2CO,4,53*,16,0,1
C[n+]1ccc(-c2ccncc2)cc1,-16,-17,0,4,-3
COC(=O)[C@]1(C)C[C@H]1[C@H](NP(=O)(c1ccccc1)c1ccccc1)c1ccccc1,-5,-14,-26,-2,84*
O=c1[nH]cnc2nc(-c3ccc(N(CCCl)CCCl)cc3)[nH]c12,-1,-120,58*,8,-3
CC(=O)N1C[C@@H]2C(c3ccccc3)[C@H](C1)N2CC1CC1 (stereo partly specified),.,.,14,.,.
CN1CC(C(=O)c2ccc(Cl)cc2)C(c2ccc(N(C)C)cc2)C1 (stereo unspecified),.,-9,7,40*,2
Fc1ccc(C(OCCN2CCN(CCCc3ccccc3)CC2)c2ccc(F)cc2)cc1,-6,25,.,29*,0
COC(=O)[C@@H]1[C@@H](CO)[C@@H]2Cn3c(ccc(-c4ccccc4)c3=O)[C@H]1N2C(=O)c1ccccc1F,.,.,5,.,.
SMILES,RAD54 inh,RAD52 inh,GSIS activator,AF4-AF9 inh,S100A4 MyoIIA
O=C(NCC1=C(c2ccc3ccccc3c2)C[C@@H]2CC[C@H]1N2Cc1ccco1)c1ccc([N+](=O)[O-])cc1,0,46,-12,28*,-5
CC[C@H]1c2ccccc2[C@@H]2CC[C@H]1N2c1ccccc1,.,-7,-24,-2,-4
CN(C)c1ccc(-[n+]2c(-c3ccccc3)cc(-c3ccccc3)cc2-c2ccccc2)cc1,.,27,-36,31*,-8
CCCNC(=O)[C@H]1[C@H](CO)[C@H]2Cn3c(cccc3=O)[C@H]2N1CC,.,-3,22,-3,15
c1ccc(N2[C@@H]3CC[C@H]2c2ccncc2C3)cc1,.,-4,48*,.,-1
O=C(Cc1c(-c2ccccc2)nc2ccc(Br)cn12)N1CCCC1,.,-16,3,-1,-2
O=[N+]([O-])c1ccc(N2CCCCC2)c2ncccc12,-6,-12,-18,21,-2
O=C(O)Cn1cc(/C=C2\C(=O)NC(=O)N(c3ccc(Br)cc3)C2=O)c2ccccc21,.,i,-8,-1,101*
Cc1cc(Br)cn2c(CC(=O)N3CCCCC3)c(-c3ccc(F)cc3)nc12,.,-11,54*,-2,-4
Cc1c2ccncc2c(C)c2c1[nH]c1ccccc12,51*,.,.,5,19
COc1ccccc1N1CCN(CCc2c[nH]c3cc4c(cc23)OCO4)CC1,.,1,3,30*,-3
CC(C)CCCn1c(O)c(/C=C2/C=CC=N2)c(=O)[nH]c1=O,.,.,53*,.,.
c1ccc(-c2ccncc2)cc1,-18,-4,-3,-3,99*
CN1CCc2cc(O)cc3c2[C@H]1Cc1ccc(O)c(O)c1-3,39,95*,-4,18,1
O=C(NC[C@H]1CC[C@@H]2NC[C@@H]2O1)C1CCCC1,.,-3,.,-4,-8
CN1CCN(C(=O)CN=[N+]=[N-])CC1,.,5,.,0,-5
COC(=O)[C@@H]1[C@@H](CO)[C@@H]2Cn3c(ccc(-c4ccccc4F)c3=O)[C@H]1N2C(C)=O,6,0,3,1,6
CCCN1CCc2cc(O)cc3c2[C@H]1Cc1ccc(O)c(O)c1-3,63*,96*,.,?,4
COc1ccc2c3c([nH]c2c1)C(C)NCC3 (stereo unspecified),3,-24,.,30*,-36
O=C(Cc1ccccn1)N1CCCCN2[C@H](C1)[C@@H](c1ccc(C#Cc3ccccc3)cc1)[C@@H]2CO,-6,-38,16,-12,-9
CN1[C@@H]2CN(CC(F)(F)F)C[C@H]1C2c1ccc(Br)cc1 (stereo partly specified),.,.,9,.,.
CS(=O)(=O)N1C[C@@H]2C(c3ccccc3)[C@H](C1)N2CC1CC1 (stereo partly specified),.,.,11,.,.
c1ccc2c(c1)[nH]c1cnccc12,12,0,.,-2,-3
